High-throughput results: PubChem, several laboratories
An excerpt weighted towards active compounds, which were near 1.6% of everything screened.
L929 necroptosis: blocks zVAD induced death of L929 cells; L929 zVAD necroptosis rescue, ATP luminescence, 24 h; with zVAD 60 µM; viability rescue, % at 10 µM; 0.38% of 220,000 active;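 active = activation, scaled between plate controls, above about 75%, limit read from the data; inactive = activation under that limit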;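 also: 0% = zVAD with DMSO and 100% = DMSO alone without zVAD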
MDM2 E3 inh: Mdm2 E3 ligase (human) inhibition. 0.11% of 210,000 active. Q00987. signal enhancement, % at 5 µM. cell-based MDM2 ubiquitination luciferase reporter, 2 h; 0 = plate control, 100 = twice control, blank-subtracted;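 active = signal enhancement of 30% or more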;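 also: luminescence tracks abundance of the self-degrading MDM2-luciferase fusion protein; higher signal means inhibition of MDM2 E3 ligase activity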
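Assay system: stable mammalian line carrying autodegrading MDM2–luciferase fusion reporter; Input: 2000 cells in each well; Compound dosing: single-point 5 µM; Schedule: 2 h compound exposure at 37 °C; Signal: SteadyLite luciferase luminescence after 15 min room-temperature reagent incubation; Evaluation: % luminescence enhancement versus blank-corrected plate control mean; Benchmarks: plate controls and plate blanks.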
Pf gamet viab: kills late stage P. falciparum gametocytes; 0.065% of 150,000 active; P. falciparum stage V gametocytes, ATP luminescence, 24 h; AID 743093; inhibition, % at 10.9 µM;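 active = inhibition above the mean plus 3 SD of compounds within the control limits, set per campaign, cut at about 38% in these data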;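 also: 0% = DMSO wells and 100% = medium only without gametocytes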
Wee1 stabilizer: blocks degradation of human Wee1 kinase. P30291. HeLa Luc-Wee1K328M stability, luciferase luminescence; 100% = proteasome inhibitor MG132 effect. reporter increase, % at 5 µM. 1.2% of 220,000 active. AID 1321;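 active = activation above the mean of all tested compounds plus 3 SD, set per screening run, cut at about 8.8% in these data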;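 also: cells exposed to compound for 20 h before luminescence read; 0% = DMSO alone and 100% = MG132 at 30 µM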
Target sequence (P30291 whole entry K328M): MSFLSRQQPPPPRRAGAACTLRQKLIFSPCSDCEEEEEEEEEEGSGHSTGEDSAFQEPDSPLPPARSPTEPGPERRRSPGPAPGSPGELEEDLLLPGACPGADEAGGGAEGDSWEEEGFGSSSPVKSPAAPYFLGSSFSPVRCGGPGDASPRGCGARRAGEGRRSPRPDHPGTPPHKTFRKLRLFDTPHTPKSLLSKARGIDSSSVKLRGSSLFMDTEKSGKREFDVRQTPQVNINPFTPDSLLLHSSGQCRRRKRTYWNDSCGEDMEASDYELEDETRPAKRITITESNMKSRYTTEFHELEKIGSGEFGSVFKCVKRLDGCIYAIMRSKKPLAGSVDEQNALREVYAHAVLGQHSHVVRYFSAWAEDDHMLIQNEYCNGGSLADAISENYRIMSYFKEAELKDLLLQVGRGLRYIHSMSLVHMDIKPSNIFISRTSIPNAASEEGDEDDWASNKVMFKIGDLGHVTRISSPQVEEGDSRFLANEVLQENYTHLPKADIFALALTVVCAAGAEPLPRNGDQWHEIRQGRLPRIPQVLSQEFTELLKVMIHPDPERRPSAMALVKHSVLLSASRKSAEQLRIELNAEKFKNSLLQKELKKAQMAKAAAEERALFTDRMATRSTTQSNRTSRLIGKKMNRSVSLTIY
TNF death inh: inhibitors of TNF-alpha induced necroptosis in Jurkat FADD-/- cells | activation (protection from cell death), % at 10 µM | Jurkat FADD-/- TNF necroptosis rescue, ATP luminescence, 24 h; 0 = TNF only, 100 = no-TNF cells | 0.068% of 220,000 active;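 active = activation, meaning protection from cell death, of at least 50% relative to plate controls; inactive = activation below 50%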;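 also: necroptosis triggered by 40 ng/mL TNF-alpha added together with compound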
Numbers without * were called inactive; x = no result shown.

SMILES | L929 necroptosis | MDM2 E3 inh | Pf gamet viab | Wee1 stabilizer | TNF death inh
O=C(O)CC/C(=C\c1ccccc1[N+](=O)[O-])c1nc2ccccc2s1 | 16 | -7 | 6 | -4 | 0
CCCN(CC(=O)Nc1ccc(C)cc1Br)CC(=O)Nc1ccc(F)c(F)c1F | 1 | -6 | 7 | 0 | 2
N=C1S/C(=C\c2ccc(-c3cccc(Cl)c3)o2)C(=O)N1c1nccs1 | 11 | 36* | -7 | 0 | 1
C#CCOCCOCCOCCNc1nc(N2CCN(C(=O)[C@H]([C@@H](C)CC)n3cc([C@@H](N)CC(C)C)nn3)CC2)nc(N2CCN(C(=O)[C@H](CCCCN)n3cc([C@@H](N)CO)nn3)CC2)n1 | 0 | x | x | 9.2* | 1
COc1cccc(/C=N/NC(=O)CO/N=C(\C)c2cccs2)c1OC | 1 | -4 | 19 | 10* | -1
CN1CCN(C(=O)C2=C[C@@H](c3ccccc3)C[C@@H](OCc3ccc(CO)cc3)O2)CC1 | 0 | x | -19 | -1 | 1
O=C(NCCc1ccccc1)c1ccccc1NC(=O)C1CC=CCC1C(=O)O (centres undefined) | 1 | 4 | 9 | 2 | 0
O=C(C(=O)N1CCN(c2ccccc2)CC1)c1c[nH]c2ccccc12 | 1 | -20 | 9 | 11* | 2
CCCOc1ccc(N2C(=O)CC(N3CCN(c4ccccc4OC)CC3)C2=O)cc1 (centres undefined) | 1 | -15 | x | 0 | 0
CC1CCCCN1C(=O)COc1ccc(F)cc1 (centres undefined) | 0 | -13 | x | 9.6* | 1
COc1ccc(-n2cnc3cc(NS(=O)(=O)c4ccccc4)ccc32)cc1 | -1 | -13 | 1 | 3 | 53*
CCN(CC)C(=S)SC1=CCS(=O)(=O)C1 | 0 | -10 | 3 | 10* | 0
CCOC(=O)c1c(-c2ccc(C)cc2)cn2ccccc12 | 0 | -18 | 17 | -1 | -4
O=C(O)C12CC3CC(C1)CC(n1ncc(NCc4ccco4)c(Cl)c1=O)(C3)C2 | -1 | -14 | 9 | 10* | -1
CN(Cc1ccccc1)CC(O)COc1ccc(CNCCCOc2cccnc2)cc1 (centres undefined) | 0 | -9 | 7 | 8.9* | 0
COc1cc(C2=NOC(C(=O)Nc3cc(C)on3)C2)cc(OC)c1OC (centres undefined) | 1 | -12 | -2 | 2 | 4
CCCCSC1(SCCCC)N=C(N)C2(C#N)C(c3ccccc3)NC(C)=CC12C#N (centres undefined) | 0 | 5 | 7 | 1 | -4
COCCNC(=O)Cn1cnc([N+](=O)[O-])n1 | 0 | -21 | -20 | 9.6* | 0
C/C(O)=c1/c(=O)nc2cccc3c2=c1c1ccccc1c3=O | x | x | 5 | x | x
CCN(CC)S(=O)(=O)c1cc(NC(=O)C(C)Nc2ccccc2N2CCOCC2)ccc1C (centres undefined) | 0 | -19 | x | 9.8* | 1
COc1ccc(NC2=C(NCCO)C(=O)c3ccccc3C2=O)cc1 | 0 | -10 | 12 | 3 | -11
COc1cc(-c2noc(CCCC(=O)Nc3ccc(C(N)=O)cc3)n2)cc(OC)c1OC | 0 | -10 | 14 | 10* | -2
O=C(C1CCCO1)N1CCN(c2ncccn2)CC1 (centres undefined) | 0 | -3 | -8 | -2 | 0
Cn1c(/C(C#N)=C(\O)c2cccc(F)c2)nc2ccccc21 | x | x | 3 | x | x
Cc1ccc(CNS(=O)(=O)c2ccc3c(c2)n(C)c(=O)c(=O)n3C)cc1 | -1 | -12 | 19 | 10* | -1
SMILES | L929 necroptosis | MDM2 E3 inh | Pf gamet viab | Wee1 stabilizer | TNF death inh
O=C(/C(=N\O)n1cncn1)c1ccc(Cl)cc1Cl | 2 | -3 | x | 4 | 0
Cn1c(N=NC(=O)c2ccccc2)c(O)c2ccccc21 | 0 | -49 | 23 | -1 | -2
COc1ccc(S(=O)(=O)NN(C)c2ncc(C(F)(F)F)cc2Cl)cc1 | 5 | 36* | x | -4 | 2
CC12CCC(c3c(C(=O)O)nn(-c4ccccc4)c31)C2(C)C (centres undefined) | 0 | -22 | 9 | -3 | -2
CCOC(=O)C1=NNC2(CC(=O)N(c3cccc(C)c3)C2=O)C1 (centres undefined) | 1 | -7 | -21 | -1 | 0
CCCCCCc1cc2cc(C(N)=O)c(=N)oc2cc1O | 2 | -21 | x | -1 | -5
O=C(N/N=C/c1c(Cl)cccc1Cl)c1n[nH]c2c1CCCC2 | 5 | -15 | -7 | 10.0* | 0
Cc1ccc(NC(=O)c2ccc(F)cc2F)cc1NS(C)(=O)=O | 0 | -7 | 9 | 9.2* | 1
O=C1NCCn2ccc(=O)cc21 | 1 | -9 | -10 | 13* | 2
CCCCNc1nc2ccccc2[nH]1 | -1 | -21 | -14 | -2 | 0
COc1ccc(N2CCN(C(=O)c3ccc(NS(=O)(=O)c4ccc(F)cc4)cc3)CC2)cc1 | -1 | 5 | x | 4 | 0
CCc1ccc(NC(=O)CCc2nc3ccccc3[nH]2)cc1 | 2 | 2 | -11 | 9.5* | 4
CC(C)(O)C#Cc1ccc(CN2CCN(Cc3ccccc3)C(CCO)C2)s1 (centres undefined) | 0 | -1 | 2 | 3 | 1
COCc1cc(=O)[nH]c(Nc2nc3ccc(C)cc3o2)n1 | 56 | 36* | x | 8.9* | -4
Cc1cccn2c(CNCCCn3ncc4ccccc43)c(C(=O)N3CCCCC3)nc12 | 0 | 2 | -9 | 10* | 0
Cc1cccc(OC(C)C(=O)N2CCCc3ccccc32)c1 (centres undefined) | 0 | 1 | 5 | -1 | 2
Cc1cc(=O)[nH]c(SCc2nc3ncccn3c2Br)n1 | 0 | -3 | -4 | -2 | -3
CCC(C)(C)C1CCc2[nH]nc(C(=O)N/N=C(\C)c3ccco3)c2C1 (centres undefined) | 7 | -28 | 12 | -1 | -16
Cn1c(=O)[nH]c(=O)c2c1nc(N1CCCCCC1)n2CCSc1nc2ccccc2[nH]1 | 0 | -3 | x | 11* | -1
C/C(=N\NC(=O)c1n[nH]c2c1CCC2)c1ccco1 | -1 | -53 | -9 | 9.3* | -5
COc1ccccc1CNc1ccc(CNc2ncn[nH]2)cc1 | 0 | -6 | 10 | 1 | -1
CC(C)CN(CC(C)C)C(=O)COc1ccccc1C(N)=O | 1 | 2 | -17 | 9.9* | 0
O=C(Cn1cnc2ccccc2c1=O)N1CCOCC1 | 1 | x | -23 | 5 | -1
O=C1OCCN1C(=O)[C@H]1[C@H](c2ccc([N+](=O)[O-])cc2)C(c2cccc(Cl)c2)=NN1c1ccccc1 | -2 | x | x | 10* | -1
COc1cc(CNc2ccc(CNc3ncn[nH]3)cc2)ccc1OCc1ccccc1 | 0 | -12 | 13 | 10* | -2
Cc1cccc(NC(=O)CCCSc2nc3ccccc3[nH]2)c1 | 2 | 1 | 7 | 10* | 2
CCc1ccc(C(=O)Nc2ccc(C)c(NS(C)(=O)=O)c2)cc1 | 70 | -1 | 6 | 4 | -1
Cc1ccc2[nH]c(=O)c(CN(Cc3ccco3)C(=O)CN3CCCC(C)C3)cc2c1 (centres undefined) | -2 | 3 | -12 | -2 | 1
Cc1ccc2c(c1)sc1nc(=O)n(-c3ccccc3)c(=O)n12 | 0 | -13 | 15 | 9.0* | 2
